Laboratory results as given in ChEMBL document CHEMBL3734675, “Synthesis, antimycobacterial and antibacterial activity of fluoroquinolone derivatives containing an 3-alkoxyimino-4-(cyclopropylanimo)methylpyrrolidine moiety” (2015).
≈ marks a conversion by molar mass, not a printed value.

Legend:
Format in all cases: functional
[1] = system: Staphylococcus epidermidis; experiment: Antibacterial activity against methicillin-sensitive Staphylococcus epidermidis 14-2 after 18 to 24 hrs by two-fold serial dilution method
Outline: (§1)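 Twofold serial dilution in agar media against Gram-positive and Gram-negative strains. Plates incubated at 35 °C for 18–24 h. MIC read as the lowest compound concentration giving complete inhibition of bacterial growth.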

Enterococcus faecium [2] = experiment: Antibacterial activity against Enterococcus faecium 14-5 after 18 to 24 hrs by two-fold serial dilution method; outline: as §1
Escherichia coli [3] = experiment: Antibacterial activity against extended-spectrum beta-lactamase producing Escherichia coli 14-2 after 18 to 24 hrs by two-fold serial dilution method; outline: as §1
Staphylococcus aureus [4] = experiment: Antibacterial activity against methicillin-sensitive Staphylococcus aureus 14-1 after 18 to 24 hrs by two-fold serial dilution method; outline: as §1
Pseudomonas aeruginosa [5] = experiment: Antibacterial activity against Pseudomonas aeruginosa 14-15 after 18 to 24 hrs by two-fold serial dilution method; outline: as §1
Pseudomonas aeruginosa [6] = experiment: Antibacterial activity against Pseudomonas aeruginosa ATCC 27853 after 18 to 24 hrs by two-fold serial dilution method; outline: as §1
Staphylococcus aureus [7] = experiment: Antibacterial activity against methicillin-resistant Staphylococcus aureus 14-4 after 18 to 24 hrs by two-fold serial dilution method
Outline: (§2)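 Agar media, standard twofold serial dilution. MIC is the lowest concentration giving complete inhibition of bacterial growth after incubation at 35 °C for 18–24 h. Ciprofloxacin and levofloxacin were run as comparators.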

Pseudomonas aeruginosa [8] = experiment: Antibacterial activity against Pseudomonas aeruginosa 14-14 after 18 to 24 hrs by two-fold serial dilution method; outline: as §1
Escherichia coli [9] = experiment: Antibacterial activity against extended-spectrum beta-lactamase producing Escherichia coli 14-1 after 18 to 24 hrs by two-fold serial dilution method; outline: as §1
Klebsiella pneumoniae [10] = experiment: Antibacterial activity against Klebsiella pneumoniae 14-4 after 18 to 24 hrs by two-fold serial dilution method; outline: as §1
Enterococcus faecalis [11] = experiment: Antibacterial activity against Enterococcus faecalis 14-2 after 18 to 24 hrs by two-fold serial dilution method; outline: as §1
Escherichia coli [12] = experiment: Antibacterial activity against Escherichia coli 14-1 after 18 to 24 hrs by two-fold serial dilution method; outline: as §1
Klebsiella pneumoniae [13] = experiment: Antibacterial activity against extended-spectrum beta-lactamase producing Klebsiella pneumoniae 14-17 after 18 to 24 hrs by two-fold serial dilution method; outline: as §1
Enterococcus faecalis [14] = experiment: Antibacterial activity against Enterococcus faecalis 14-1 after 18 to 24 hrs by two-fold serial dilution method; outline: as §1
Staphylococcus aureus [15] = experiment: Antibacterial activity against methicillin-resistant Staphylococcus aureus 14-5 after 18 to 24 hrs by two-fold serial dilution method; outline: as §2
Klebsiella pneumoniae [16] = experiment: Antibacterial activity against extended-spectrum beta-lactamase producing Klebsiella pneumoniae 14-19 after 18 to 24 hrs by two-fold serial dilution method; outline: as §1
[17] = system: Staphylococcus epidermidis; experiment: Antibacterial activity against methicillin-resistant Staphylococcus epidermidis 14-37 after 18 to 24 hrs by two-fold serial dilution method; outline: as §2
[18] = system: Staphylococcus epidermidis; experiment: Antibacterial activity against methicillin-resistant Staphylococcus epidermidis 14-21 after 18 to 24 hrs by two-fold serial dilution method; outline: as §2
Enterococcus faecium [19] = experiment: Antibacterial activity against Enterococcus faecium 14-2 after 18 to 24 hrs by two-fold serial dilution method; outline: as §1
Klebsiella pneumoniae [20] = experiment: Antibacterial activity against extended-spectrum beta-lactamase producing Klebsiella pneumoniae 14-18 after 18 to 24 hrs by two-fold serial dilution method; outline: as §1
Staphylococcus aureus [21] = experiment: Antibacterial activity against Staphylococcus aureus CMCC 26003 after 18 to 24 hrs by two-fold serial dilution method; outline: as §1
Enterococcus faecium [22] = experiment: Antibacterial activity against Enterococcus faecium 14-6 after 18 to 24 hrs by two-fold serial dilution method; outline: as §1
Pseudomonas aeruginosa [23] = experiment: Antibacterial activity against Pseudomonas aeruginosa 14-16 after 18 to 24 hrs by two-fold serial dilution method; outline: as §1
Staphylococcus aureus [24] = experiment: Antibacterial activity against methicillin-sensitive Staphylococcus aureus 14-4 after 18 to 24 hrs by two-fold serial dilution method; outline: as §1
Klebsiella pneumoniae [25] = experiment: Antibacterial activity against Klebsiella pneumoniae 14-2 after 18 to 24 hrs by two-fold serial dilution method; outline: as §1
Streptococcus pneumoniae = experiment: Antibacterial activity against methicillin-resistant Streptococcus pneumoniae ATCC 19615 after 18 to 24 hrs by two-fold serial dilution method; outline: as §2
Escherichia coli [26] = experiment: Antibacterial activity against Escherichia coli 14-2 after 18 to 24 hrs by two-fold serial dilution method; outline: as §1
Escherichia coli [27] = experiment: Antibacterial activity against Escherichia coli ATCC 25922 after 18 to 24 hrs by two-fold serial dilution method; outline: as §1
Klebsiella pneumoniae [28] = experiment: Antibacterial activity against Klebsiella pneumoniae 14-1 after 18 to 24 hrs by two-fold serial dilution method; outline: as §1
[29] = system: Staphylococcus epidermidis; experiment: Antibacterial activity against methicillin-resistant Staphylococcus epidermidis 14-22 after 18 to 24 hrs by two-fold serial dilution method; outline: as §2
Klebsiella pneumoniae [30] = experiment: Antibacterial activity against Klebsiella pneumoniae 14-3 after 18 to 24 hrs by two-fold serial dilution method; outline: as §1
[31] = system: Staphylococcus epidermidis; experiment: Antibacterial activity against methicillin-resistant Staphylococcus epidermidis 14-39 after 18 to 24 hrs by two-fold serial dilution method; outline: as §2
Staphylococcus aureus [32] = experiment: Antibacterial activity against methicillin-sensitive Staphylococcus aureus 14-3 after 18 to 24 hrs by two-fold serial dilution method; outline: as §1
Pseudomonas aeruginosa [33] = experiment: Antibacterial activity against Pseudomonas aeruginosa 14-9 after 18 to 24 hrs by two-fold serial dilution method; outline: as §1

Q: Which results are given for CO/N=C1/CN(c2nc3c(cc2F)c(=O)c(C(=O)O)cn3C2CC2)CC1(C)CNC1CC1 (stereo not drawn)?
A: MIC [1]: 16 µg/mL (≈ 36.1 µM); MIC (Enterococcus faecium [2]): 4 µg/mL (≈ 9.02 µM); MIC (Escherichia coli [3]): > 128 µg/mL; MIC (Staphylococcus aureus [4]): 0.5 µg/mL (≈ 1.13 µM); MIC (Pseudomonas aeruginosa [5]): 64 µg/mL (≈ 144 µM); MIC (Pseudomonas aeruginosa [6]): 32 µg/mL (≈ 72.2 µM); MIC (Staphylococcus aureus [7]): 4 µg/mL (≈ 9.02 µM); MIC (Pseudomonas aeruginosa [8]): 64 µg/mL (≈ 144 µM); MIC (Escherichia coli [9]): 32 µg/mL (≈ 72.2 µM); MIC (Klebsiella pneumoniae [10]): > 128 µg/mL; MIC (Enterococcus faecalis [11]): 0.5 µg/mL (≈ 1.13 µM); MIC (Escherichia coli [12]): > 128 µg/mL; MIC (Klebsiella pneumoniae [13]): 64 µg/mL (≈ 144 µM); MIC (Enterococcus faecalis [14]): 16 µg/mL (≈ 36.1 µM); MIC (Staphylococcus aureus [15]): 4 µg/mL (≈ 9.02 µM); MIC (Klebsiella pneumoniae [16]): 64 µg/mL (≈ 144 µM); MIC [17]: 4 µg/mL (≈ 9.02 µM); MIC [18]: 4 µg/mL (≈ 9.02 µM); MIC (Enterococcus faecium [19]): 4 µg/mL (≈ 9.02 µM); MIC (Klebsiella pneumoniae [20]): 64 µg/mL (≈ 144 µM); MIC (Staphylococcus aureus [21]): < 0.008 µg/mL; MIC (Enterococcus faecium [22]): 2 µg/mL (≈ 4.51 µM); MIC (Pseudomonas aeruginosa [23]): 64 µg/mL (≈ 144 µM); MIC (Staphylococcus aureus [24]): 0.5 µg/mL (≈ 1.13 µM); MIC (Klebsiella pneumoniae [25]): 128 µg/mL (≈ 289 µM); MIC (Streptococcus pneumoniae): 0.25 µg/mL (≈ 0.564 µM); MIC (Escherichia coli [26]): > 128 µg/mL; MIC (Escherichia coli [27]): 0.5 µg/mL (≈ 1.13 µM); MIC (Klebsiella pneumoniae [28]): 64 µg/mL (≈ 144 µM); MIC [29]: 2 µg/mL (≈ 4.51 µM); MIC (Klebsiella pneumoniae [30]): > 128 µg/mL; MIC [31]: 2 µg/mL (≈ 4.51 µM); MIC (Staphylococcus aureus [32]): 0.25 µg/mL (≈ 0.564 µM); MIC (Pseudomonas aeruginosa [33]): 16 µg/mL (≈ 36.1 µM)

Q: What does the source list for O=C(O)c1cn(C2CC2)c2nc(N3C/C(=N/OCc4ccccc4)C(CNC4CC4)C3)c(F)cc2c1=O (stereo not drawn)?
A: MIC [1]: 64 µg/mL (≈ 127 µM); MIC (Enterococcus faecium [2]): 32 µg/mL (≈ 63.3 µM); MIC (Escherichia coli [3]): > 128 µg/mL; MIC (Staphylococcus aureus [4]): 8 µg/mL (≈ 15.8 µM); MIC (Pseudomonas aeruginosa [5]): 128 µg/mL (≈ 253 µM); MIC (Pseudomonas aeruginosa [6]): 64 µg/mL (≈ 127 µM); MIC (Staphylococcus aureus [7]): > 128 µg/mL; MIC (Pseudomonas aeruginosa [8]): 64 µg/mL (≈ 127 µM); MIC (Escherichia coli [9]): 32 µg/mL (≈ 63.3 µM); MIC (Klebsiella pneumoniae [10]): > 128 µg/mL; MIC (Enterococcus faecalis [11]): 1 µg/mL (≈ 1.98 µM); MIC (Escherichia coli [12]): > 128 µg/mL; MIC (Klebsiella pneumoniae [13]): 128 µg/mL (≈ 253 µM); MIC (Enterococcus faecalis [14]): 64 µg/mL (≈ 127 µM); MIC (Staphylococcus aureus [15]): 16 µg/mL (≈ 31.6 µM); MIC (Klebsiella pneumoniae [16]): 128 µg/mL (≈ 253 µM); MIC [17]: 16 µg/mL (≈ 31.6 µM); MIC [18]: 16 µg/mL (≈ 31.6 µM); MIC (Enterococcus faecium [19]): 16 µg/mL (≈ 31.6 µM); MIC (Klebsiella pneumoniae [20]): 128 µg/mL (≈ 253 µM); MIC (Staphylococcus aureus [21]): < 0.008 µg/mL; MIC (Enterococcus faecium [22]): 8 µg/mL (≈ 15.8 µM); MIC (Pseudomonas aeruginosa [23]): 64 µg/mL (≈ 127 µM); MIC (Staphylococcus aureus [24]): 8 µg/mL (≈ 15.8 µM); MIC (Klebsiella pneumoniae [25]): 64 µg/mL (≈ 127 µM); MIC (Streptococcus pneumoniae): 8 µg/mL (≈ 15.8 µM); MIC (Escherichia coli [26]): > 128 µg/mL; MIC (Escherichia coli [27]): 4 µg/mL (≈ 7.91 µM); MIC (Klebsiella pneumoniae [28]): 64 µg/mL (≈ 127 µM); MIC [29]: 16 µg/mL (≈ 31.6 µM); MIC (Klebsiella pneumoniae [30]): 128 µg/mL (≈ 253 µM); MIC [31]: 32 µg/mL (≈ 63.3 µM); MIC (Staphylococcus aureus [32]): 4 µg/mL (≈ 7.91 µM); MIC (Pseudomonas aeruginosa [33]): 64 µg/mL (≈ 127 µM)
